Consider 16 compounds from ChEMBL document CHEMBL1153588, “DNA sequence selectivity of hairpin polyamide turn units” (Bioorg Med Chem Lett, 2009).

What all share (assay type): nucleic-acid assay
The test system of experiment [1] is Nucleic Acid. The experiment can be described thus: Binding affinity to 11mer DNA duplex 5'-CTATGGTAGAC-3' assessed as change in melting temperature by spectroscopic analysis. A digest of the protocol:
(§1)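 Duplex melting temperatures were measured on a spectrophotometer with a thermo-controlled cell holder in 10 mM sodium cacodylate buffer.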

Experiment [2] concerns Nucleic Acid. The experiment can be described thus: Binding affinity to 11mer DNA duplex 5'-CTCTGGCACAC-3' assessed as change in melting temperature by spectroscopic analysis. The method in brief:
as §1

For experiment [3], the system named is Nucleic Acid. Put plainly: Binding affinity to 11mer DNA duplex 5'-CTCTGTTACCA-3' assessed as change in melting temperature by spectroscopic analysis. A digest of the protocol:
as §1

Experiment [4] deals with Nucleic Acid. The experiment can be described thus: Binding affinity to 11mer DNA duplex 5'-CTATGTTACCA-3' assessed as change in melting temperature by spectroscopic analysis. The method in brief: as §1
In experiment [5] the test system is Nucleic Acid. Put plainly: Binding affinity to 5'-ATGGTTC-3' in Escherichia coli pCDMF6 by DNase1 foot-printing titration method. A digest of the protocol:
(§2)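 The plasmid target was built by ligating an annealed synthetic oligonucleotide pair carrying the tandem match sites. A primer was 5'-end-labelled with ³²P, and binding was measured by DNase I footprinting titrations.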

For experiment [6], the system named is Nucleic Acid. The experiment can be described thus: Binding affinity to 5'-ATGGTG-3' in Escherichia coli pCDMF6 by DNase1 foot-printing titration method. The method in brief:
as §2

Experiment [7] relates to Nucleic Acid. The experiment can be described thus: Binding affinity to 5'-ATGGTA-3' in Escherichia coli pCDMF6 by DNase1 foot-printing titration method. A digest of the protocol:
as §2

The test system of experiment [8] is Nucleic Acid. The experiment can be described thus: Binding affinity to 5'-ATGGTT-3' in Escherichia coli pCDMF6 by DNase1 foot-printing titration method. A digest of the protocol: as §2

Consider `CN(C)CCCNC(=O)CCNC(=O)c1cc(NC(=O)c2cc(NC(=O)c3cc(NC(=O)[C@H](F)CCNC(=O)c4cc(NC(=O)c5nc(NC(=O)c6nccn6C)cn5C)cn4C)cn3C)cn2C)cn1C`, for which, in the experiment on Nucleic Acid [1], the ΔTm came out at 8.3 °C.
In the case of `CN(C)CCCNC(=O)CCNC(=O)c1cc(NC(=O)c2cc(NC(=O)c3nc(NC(=O)C[C@@H](N)CNC(=O)c4cc(NC(=O)c5nc(NC(=O)c6nccn6C)cn5C)cn4C)cn3C)cn2C)cn1C`, in the experiment on Nucleic Acid [2], the ΔTm worked out at 6.7 °C.
Still for that read-out and setting: the result for `CN(C)CCCNC(=O)CCNC(=O)c1cc(NC(=O)c2cc(NC(=O)c3nc(NC(=O)[C@H](N)CCNC(=O)c4cc(NC(=O)c5nc(NC(=O)c6nccn6C)cn5C)cn4C)cn3C)cn2C)cn1C` reads 8.3 °C.
As to `CN(C)CCCNC(=O)CCNC(=O)c1cc(NC(=O)c2cc(NC(=O)c3cc(NC(=O)[C@H](O)CCNC(=O)c4cc(NC(=O)c5nc(NC(=O)c6nccn6C)cn5C)cn4C)cn3C)cn2C)cn1C`, in the experiment on Nucleic Acid [1], the ΔTm stood at 10 °C.
Consider `CN(C)CCCNC(=O)CCNC(=O)c1cc(NC(=O)c2cc(NC(=O)c3cc(NC(=O)C[C@@H](N)CNC(=O)c4cc(NC(=O)c5cc(NC(=O)c6nccn6C)cn5C)cn4C)cn3C)cn2C)cn1C`, for which the ΔTm in the experiment on Nucleic Acid [3] stood at 13 °C; in the experiment with Nucleic Acid [4] it was 18 °C.
Take `CN(C)CCCNC(=O)CCNC(=O)c1cc(NC(=O)c2cc(NC(=O)c3cc(NC(=O)[C@@H](F)CCNC(=O)c4cc(NC(=O)c5nc(NC(=O)c6nccn6C)cn5C)cn4C)cn3C)cn2C)cn1C`: the ΔTm in the experiment with Nucleic Acid [1] was determined as 7.9 °C.
For the compound `CN(C)CCCNC(=O)CCNC(=O)c1cc(NC(=O)c2cc(NC(=O)c3cc(NC(=O)C[C@H](N)CNC(=O)c4cc(NC(=O)c5cc(NC(=O)c6nccn6C)cn5C)cn4C)cn3C)cn2C)cn1C`, the ΔTm in the experiment with Nucleic Acid [3] was 11.6 °C; in the experiment on Nucleic Acid [4], 17 °C.
For the compound `CN(C)CCCNC(=O)CCNC(=O)c1cc(NC(=O)c2cc(NC(=O)c3cc(NC(=O)[C@@H](O)CCNC(=O)c4cc(NC(=O)c5nc(NC(=O)c6nccn6C)cn5C)cn4C)cn3C)cn2C)cn1C`, the ΔTm with Nucleic Acid [1] worked out at 5.8 °C.
Consider `CN(C)CCCNC(=O)CCNC(=O)c1cc(NC(=O)c2cc(NC(=O)c3nc(NC(=O)C[C@H](N)CNC(=O)c4cc(NC(=O)c5nc(NC(=O)c6nccn6C)cn5C)cn4C)cn3C)cn2C)cn1C`, for which the ΔTm in the experiment on Nucleic Acid [2] came to 6 °C.
As for `CC(=O)N[C@H](CCNC(=O)c1cc(NC(=O)c2nc(NC(=O)c3nccn3C)cn2C)cn1C)C(=O)Nc1cc(C(=O)Nc2cc(C(=O)Nc3cc(C(=O)NCCC(=O)NCCCN(C)C)n(C)c3)n(C)c2)n(C)c1`, in the experiment with Nucleic Acid [1], the ΔTm amounted to 10.1 °C. In addition, the Ka with Nucleic Acid [5] is less than 1 ×10⁷ /M; in the experiment with Nucleic Acid [6], less than 1 ×10⁷ /M; in the experiment with Nucleic Acid [7] it was 2.1 ×10⁸ /M; in the experiment on Nucleic Acid [8], 3.2 ×10⁸ /M.
For the compound `CN(C)CCCNC(=O)CCNC(=O)c1cc(NC(=O)c2cc(NC(=O)c3cc(NC(=O)C[C@H](N)CNC(=O)c4cc(NC(=O)c5nc(NC(=O)c6nccn6C)cn5C)cn4C)cn3C)cn2C)cn1C`, in the experiment on Nucleic Acid [1], the ΔTm is 14.7 °C. In addition, the Ka with Nucleic Acid [5] was 6 ×10⁷ /M; in the experiment on Nucleic Acid [6], less than 1 ×10⁷ /M; with Nucleic Acid [7], 1.3 ×10⁹ /M; in the experiment on Nucleic Acid [8], 1.1 ×10⁹ /M.
For `CN(C)CCCNC(=O)CCNC(=O)c1cc(NC(=O)c2cc(NC(=O)c3cc(NC(=O)C[C@@H](N)CNC(=O)c4cc(NC(=O)c5nc(NC(=O)c6nccn6C)cn5C)cn4C)cn3C)cn2C)cn1C`, in that order: 14.9 °C, 5 ×10⁷ /M, less than 1 ×10⁷ /M, 1.8 ×10⁹ /M and 3.3 ×10⁹ /M.
For `CN(C)CCCNC(=O)CCNC(=O)c1cc(NC(=O)c2cc(NC(=O)c3cc(NC(=O)CCCNC(=O)c4cc(NC(=O)c5nc(NC(=O)c6nccn6C)cn5C)cn4C)cn3C)cn2C)cn1C`, in that order: 9.2 °C, less than 1 ×10⁷ /M, less than 1 ×10⁷ /M, 2 ×10⁸ /M and 2.1 ×10⁸ /M.
`CN(C)CCCNC(=O)CCNC(=O)c1cc(NC(=O)c2cc(NC(=O)c3cc(NC(=O)[C@H](N)CCNC(=O)c4cc(NC(=O)c5cc(NC(=O)c6nccn6C)cn5C)cn4C)cn3C)cn2C)cn1C`: the ΔTm with Nucleic Acid [3] was 10.9 °C; in the experiment on Nucleic Acid [4] it was 15.9 °C.
Take `CN(C)CCCNC(=O)CCNC(=O)c1cc(NC(=O)c2cc(NC(=O)c3cc(NC(=O)[C@H](N)CCNC(=O)c4cc(NC(=O)c5nc(NC(=O)c6nccn6C)cn5C)cn4C)cn3C)cn2C)cn1C`: in the experiment with Nucleic Acid [1], the ΔTm was determined as 14.7 °C. The Ka is 3.9 ×10⁷ /M in the experiment on Nucleic Acid [5], less than 1 ×10⁷ /M in the experiment on Nucleic Acid [6], 1.7 ×10⁹ /M in the experiment with Nucleic Acid [7] and 1.6 ×10⁹ /M in the experiment with Nucleic Acid [8].
In the same order, the values of `CC(=O)N[C@@H](CNC(=O)c1cc(NC(=O)c2nc(NC(=O)c3nccn3C)cn2C)cn1C)CC(=O)Nc1cc(C(=O)Nc2cc(C(=O)Nc3cc(C(=O)NCCC(=O)NCCCN(C)C)n(C)c3)n(C)c2)n(C)c1` are 12.2 °C, 8.9 ×10⁷ /M, less than 1 ×10⁷ /M, 5.2 ×10⁹ /M and 2 ×10⁹ /M.
